High-throughput results as filed in PubChem BioAssay.
This is a sample that favours compounds with a hit; in the whole collection about 3.7% have one here.
KCNK9 inh – inhibitors of human KCNK9 two-pore domain potassium channel; HEK293 KCNK9, FluxOR thallium flux fluorescence; active compounds read low; 1.2% of 310,000 active; B-score at 10 µM;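 active = ratio B-score over 3 SD below the library mean, with starting fluorescence within 5 SD of its mean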;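 note: negative B-score means less thallium flux so channel inhibition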
KCNQ1 block – human KCNQ1 channel inhibition; P51787; CHO-K1 KCNQ1, FluxOR thallium flux fluorescence; active compounds read high; B-score at 10 µM; 1.3% of 310,000 active; AID 2642;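 active = compounds whose thallium flux B-score, printed positive for inhibition, exceeds three library SD while starting fluorescence stays within three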;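 note: channel opened by potassium depolarization with thallium stimulus after 20 min compound exposure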
hERG rescue – shields human hERG channel from block by proarrhythmic agents; Q12809; CHO-hERG, FluxOR thallium flux, dofetilide IC70 present; activation (rescue from dofetilide block), less the hit threshold, % at 10 µM; 0.51% of 310,000 active; AID 1511;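 active = activation above the mean of controls blocked by dofetilide plus 5 SD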;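 note: thallium influx through hERG after potassium depolarization seen as dye fluorescence rise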
Target sequence (Q12809 whole entry, looked up): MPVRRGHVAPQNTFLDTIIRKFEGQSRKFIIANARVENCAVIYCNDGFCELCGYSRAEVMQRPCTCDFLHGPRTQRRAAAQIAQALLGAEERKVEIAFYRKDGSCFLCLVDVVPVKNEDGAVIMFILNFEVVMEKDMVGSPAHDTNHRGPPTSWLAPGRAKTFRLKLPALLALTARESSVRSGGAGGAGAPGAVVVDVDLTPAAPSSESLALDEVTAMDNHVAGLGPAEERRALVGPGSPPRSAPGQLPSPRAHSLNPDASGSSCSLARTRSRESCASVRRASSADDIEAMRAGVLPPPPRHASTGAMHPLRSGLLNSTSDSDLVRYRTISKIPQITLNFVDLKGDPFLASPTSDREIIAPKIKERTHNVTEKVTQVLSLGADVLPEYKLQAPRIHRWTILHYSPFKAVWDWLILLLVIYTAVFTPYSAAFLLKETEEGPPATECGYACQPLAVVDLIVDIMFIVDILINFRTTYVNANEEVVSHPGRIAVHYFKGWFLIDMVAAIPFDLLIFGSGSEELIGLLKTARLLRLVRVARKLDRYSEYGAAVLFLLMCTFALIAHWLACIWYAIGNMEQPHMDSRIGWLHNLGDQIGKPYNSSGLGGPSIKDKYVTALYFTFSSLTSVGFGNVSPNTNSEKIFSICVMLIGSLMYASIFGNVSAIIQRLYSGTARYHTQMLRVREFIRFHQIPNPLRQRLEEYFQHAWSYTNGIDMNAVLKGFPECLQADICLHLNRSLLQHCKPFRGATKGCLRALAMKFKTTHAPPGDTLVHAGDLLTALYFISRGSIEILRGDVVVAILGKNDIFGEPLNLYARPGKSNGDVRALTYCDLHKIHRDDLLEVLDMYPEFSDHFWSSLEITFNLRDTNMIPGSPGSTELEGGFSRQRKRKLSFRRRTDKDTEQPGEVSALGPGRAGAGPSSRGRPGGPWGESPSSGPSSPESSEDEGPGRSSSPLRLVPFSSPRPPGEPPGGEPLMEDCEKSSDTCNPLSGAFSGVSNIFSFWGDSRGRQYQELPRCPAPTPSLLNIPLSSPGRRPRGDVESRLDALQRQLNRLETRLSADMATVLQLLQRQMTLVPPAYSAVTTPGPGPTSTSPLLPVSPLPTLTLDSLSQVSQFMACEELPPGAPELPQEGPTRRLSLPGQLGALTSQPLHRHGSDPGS
KCNQ1 pot – potentiates or activates the human KCNQ1 potassium channel; P51787; CHO-K1 KCNQ1, thallium flux FluxOR fluorescence; active compounds read high; B-score at 10 µM; 0.35% of 310,000 active; AID 2648;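 active = fluorescence ratio B-score, a plate-corrected score, at least three library SD, with initial intensity B-score within 5 SD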
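assay system = KCNQ1-transfected CHO-K1 cells | medium = assay buffer with matched DMSO | probe or stimulus = depolarizing K+/Tl+ stimulus, K2SO4 and Tl2SO4 each 12.5 mM in 5x stock | dosing = single dose | incubation = dye 90 min, compound 20 min, room temperature | detection = kinetic FluxOR fluorescence, 10 s baseline plus 110 s post-stimulus | evaluation = ratio B score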
Kir21 block – inhibitors of mouse Kir2.1 inward-rectifier potassium channel | P35561 | B-score at 10 µM | 0.85% of 310,000 active | HEK293-Kir2.1, FluxOR thallium flux fluorescence; active compounds read low | AID 1672;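 active = fluorescence ratio B-score at or below minus 3 SD of library scores, with starting-brightness B-score within 2 SD, cut at about -4.2 in these data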;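 note: channel flux triggered by added potassium and thallium sulfate stimulus; B-score of peak minus minimum fluorescence over baseline after thallium stimulus; more negative B-score means stronger Kir2.1 block with less thallium influx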
KCNK3 inh – human KCNK3 channel inhibition, primary screen | O14649 | CHO-KCNK3 thallium flux, FluxOR fluorescence; active compounds read low | B-score at 10 µM | 0.84% of 340,000 active | AID 602410;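 active = B-score under library mean minus 4 SD, starting fluorescence ratio at most library mean plus 5 SD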;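 note: more negative B-score means stronger inhibition of thallium flux through KCNK3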
KCNK9 block conf – confirmation of human KCNK9 potassium channel inhibitors | HEK293 KCNK9 cells, FluxOR thallium flux fluorescence | 43% of 4,900 active | inhibition, % at 10 µM | shares compounds with KCNK9 inh;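 active = thallium signal inhibited by more than 5 SD of the compound-free buffer control wells, on both duplicate plates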;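 note: 0% = assay buffer control wells without compound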
Kir21 sel – mouse Kir2.1 off-target activity of KCNK9 modulators. shares compounds with KCNK9 inh. Kir2.1 cells, FluxOR thallium flux fluorescence. inhibition, % at 10 µM. 4% of 4,900 active;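 active = thallium signal drop more than 5 SD beyond the mean of the no-compound control wells, seen in both duplicate plates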;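 note: signal is fluorescence rise after thallium addition divided by baseline fluorescence; plate controls were assay buffer only for no effect and full block by chlorpromazine control for full effect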
KCNK9 uninduced – second counter-screen for KCNK9 modulators: effect in non-induced cells; shares compounds with KCNK9 inh; 40% of 4,900 active; AID 492997; non-induced KCNK9-HEK293, FluxOR thallium flux; inhibition, % at 10 µM;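 active = thallium signal drop beyond 5 SD of the untreated control mean, on both duplicate plates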;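 note: plate controls were buffer only IC0 wells for no effect and SID17386958 at its maximal inhibitory level for full effect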
An asterisk follows results filed as active; i = inactive; . = no result shown.

SMILES | KCNK9 inh | KCNQ1 block | hERG rescue | KCNQ1 pot | Kir21 block | KCNK3 inh | KCNK9 block conf | Kir21 sel | KCNK9 uninduced
COC(=O)c1ccc2c(=O)[nH]c(COC(=O)c3c(-c4ccccc4Cl)noc3C)nc2c1 | i | i | -10 | i | -1.2 | i | . | . | .
CCc1nn(CC(=O)N(C)C2CCCCC2)c(=O)c2cc3cc(C)ccc3n12 | i | i | -11 | i | 1.4 | i | . | . | .
CCC[C@@H](CN[C@@H](CNC)[C@H](C)CC)NCC1CCC(C(C)(C)C)CC1 (stereo partly specified) | i | i | -12 | i | -4.9 | i | . | . | .
O=C(NCCN1C(=O)S/C(=C\c2ccc(OC(F)F)cc2)C1=O)C1=COCCO1 | i | i | -9 | i | 0.12 | i | i | i | i
Cc1ccc(NC(=O)c2cccc3c2C(=O)N(C2CCCCC2)C3)c(Cl)c1 | -18* | i | -8 | i | -0.63 | i | 56%* | i | 44%*
O=C(NCCC1=CCCCC1)NC12CC3CC(CC(C3)C1)C2 | i | 6* | -22 | i | -1.1 | i | i | i | i
O=C(O)C1(c2ccccc2)CCN(S(=O)(=O)c2ccccc2)CC1 | i | i | 1 | i | -0.99 | i | . | . | .
CC(C)=CCC12Oc3cc(O)ccc3C1(O)Oc1cc3c(c(O)c1C2=O)C=CC(C)(C)O3 (stereo unspecified) | -8.3* | i | -6 | i | -0.06 | . | i | i | 24%*
CCOc1ccccc1N(C)C(=O)c1cc2c(=O)n(CC)c3ccccc3c2s1 | -14* | i | -8 | i | -0.69 | i | 70%* | i | 38%*
COc1ccc(-c2nn3c(-c4ccccc4)nnc3s2)cc1 | i | i | -7 | i | -1.8 | i | . | . | .
CCC(=O)N=c1sc2c(OC)ccc(OC)c2n1C | i | i | -11 | i | 1.1 | i | . | . | .
O=C(Nc1cccc(OCC(=O)N2CCOCC2)c1)c1cccc([N+](=O)[O-])c1 | i | i | -11 | i | -2.6 | i | . | . | .
Cc1c(N2C(=O)c3ccccc3C2=O)c(=O)n(-c2ccccc2)n1C | i | i | -6 | i | -1 | i | . | . | .
COc1ccc(C(CCNCc2ccc(N(C)C)cc2)c2ccccc2OC)cc1 (stereo unspecified) | i | i | -19 | i | -3.4 | i | . | . | .
CSc1ccccc1NC(=O)Nc1ccc(F)c(Cl)c1 | i | i | -11 | i | 0.7 | i | . | . | .
COc1ccc(-c2csc3nc(-c4ccccc4OC)oc(=O)c23)cc1 | -11* | i | -9 | i | 0.36 | i | 72%* | i | i
CC(=O)c1cccc(NCC(=O)Nc2cccc(S(=O)(=O)N3CCCCC3)c2)c1 | i | i | -14 | i | 1.1 | i | . | . | .
CC1CCN(Cc2c(C(=O)N/N=C/c3ccc(C(C)(C)C)cc3)nnn2-c2nonc2N)CC1 | i | i | -9 | i | 0.02 | i | i | i | i
COc1ccc(-c2c(-c3ccccc3OC)sc3ccccc23)cc1C=O | . | . | . | . | . | i | . | . | .
Cc1cc2c3c([nH]c2cc1S(=O)(=O)NCc1ccc(CN2CCCCCC2)o1)CCCC3=O | i | i | -8 | i | -1 | i | . | . | .
Cn1cc(SCC(=O)N2CCCc3ccccc32)c2ccccc21 | i | i | -13 | i | -6.8* | i | i | 38%* | i
Cc1cccc(CSCCNC(=O)c2ccc(N(C)S(=O)(=O)c3ccccc3)cc2)c1 | i | 7* | -3 | i | 0.76 | i | i | i | i
Cc1ccc2c(c1)N(C(=O)CCC(=O)Nc1ccccc1Br)CC(C)O2 (stereo unspecified) | i | i | -8 | i | -0.03 | i | i | i | i
COc1cccc(N2CCN(C(=O)CCSCc3ccccc3F)CC2)c1 | i | i | -21 | i | 1.1 | i | i | i | i
Cc1cc(OC(C)C(=O)NCc2ccncc2)c2c(C)c(C)c(=O)oc2c1 (stereo unspecified) | i | i | -6 | i | -0.31 | i | . | . | .
SMILES | KCNK9 inh | KCNQ1 block | hERG rescue | KCNQ1 pot | Kir21 block | KCNK3 inh | KCNK9 block conf | Kir21 sel | KCNK9 uninduced
Cc1nn(-c2ccccc2)c(N2CCCC2)c1/C=N/NC(=S)Nc1ccccc1C(F)(F)F | -9.1* | i | -3 | i | 0.09 | i | 44%* | i | i
COCCC1CCCCN1Cc1cn(-c2ccccc2)nc1-c1ccc2c(c1)OCO2 (stereo unspecified) | i | i | -12 | i | -0.77 | i | i | i | i
Cc1ccc2nsnc2c1S(=O)(=O)N1CCN(Cc2ccc3c(c2)OCO3)CC1 | i | i | 0 | i | -1.4 | i | i | i | i
CCCCNC(=O)CCSc1ccc(C)cc1 | i | i | -4 | i | -0.57 | i | . | . | .
COc1ccc(C2=NN(C(=O)c3cccc([N+](=O)[O-])c3)C(c3cccc([N+](=O)[O-])c3)C2)cc1 (stereo unspecified) | -13* | i | -9 | i | -0.12 | i | 64%* | i | 35%*
O=C(c1ccc2ccccc2c1)C1CCCN(C(=O)c2noc3c2CCCC3)C1 (stereo unspecified) | i | i | -19 | i | 0.58 | i | i | i | i
Cn1c(N)c(C(=O)CSc2nnc(C3CC3)n2-c2ccccc2)c(=O)n(C)c1=O | . | . | . | . | . | i | . | . | .
COc1ccc(CCC(=O)Nc2cc(S(=O)(=O)N3CCOCC3)ccc2OC(C)C)cc1 | . | . | . | . | . | i | . | . | .
CCOC(=O)c1ccc(NC(=S)N2CCSC2c2ccc(Br)cc2)cc1 (stereo unspecified) | i | i | -9 | i | 0.97 | i | . | . | .
COc1ccc(CCNC(=O)c2ccc(Cl)c(S(=O)(=O)N(C)c3ccccc3)c2)cc1 | i | i | -8 | i | -0.18 | i | i | i | i
Cc1c(C(=O)O)cccc1-c1ccc(/C=N/Nc2ccc(Br)cc2)o1 | i | i | -12 | i | 0.39 | i | i | i | i
Cc1cc(Cl)ccc1C(=O)C1CCCN(C(=O)c2cnsn2)C1 (stereo unspecified) | i | i | -7 | i | -1.8 | i | i | i | i
Cc1ccc(OCCCCN(C)Cc2ccccc2)c(Br)c1 | i | i | -14 | i | -13* | i | i | 80%* | i
CC(C)(C)N1C(=O)c2ccc(C(=O)Nc3ccc(O)cc3)cc2C1=O | i | i | -20 | i | 1.4 | i | . | . | .
